We go through three compounds from PMC3041652 (Arteriosclerosis, thrombosis, and vascular biology, 2011).

A word on the Ki: it is a dissociation constant, usually derived from enzyme kinetics or from competition with a known ligand.

Data set [1] relates to elastinolytic activity in brachiocephalic atherosclerotic lesions. Nature of the data set: Elastinolytic in situ zymography of brachiocephalic artery lesions. The format is biochemical, mouse. The gist of the method:
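Brachiocephalic lesion sections came from apoE-knockout mice fed a high-fat diet for 12 weeks. They were incubated with a fluorescently quenched elastin substrate in incubation buffer alone or with added 100 nmol/L test compound, 20 mmol/L EDTA or 1 μmol/L reference MMP inhibitor. Elastinolytic activity was read as green fluorescence.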

A short description of data set [2]: Plasma concentration of inhibitor after osmotic minipump infusion. The data set is classed as in vivo, apoE-knockout mice. The gist of the method: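 ApoE-knockout mice on a high-fat diet (n=6) received test compound at 4.6 mg/kg body weight per day by osmotic minipump. MMP inhibitory activity in plasma was measured with a fluorogenic substrate, and inhibitor concentration was derived from a calibration inhibition curve. Intact compound in plasma extracts was confirmed by micro-HPLC coupled to mass spectrometry.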

Data set [3] deals with mouse monocyte-derived macrophages. Nature of the data set: In vitro serum starvation-induced apoptosis of macrophages. The format is cell-based.
Data set [4] concerns other MMPs. The following applies: cited from earlier work.
For data set [5], the system named is rabbit granuloma foam-cell macrophages. In words: In vitro serum starvation-induced apoptosis of foam-cell macrophages. The data set is classed as cell-based.
Data set [6] concerns the target mouse MMP-12 (Mus musculus, UniProt P34960). In words: Inhibition of mouse MMP-12. The format is biochemical.
Data set [7] concerns other MMPs.
Data set [8] deals with monocyte/macrophage invasion. In words: In vivo subcutaneous sponge monocyte/macrophage invasion assay. Set-up: species or system C57Bl/6;Sv129 mice. The gist of the method: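 Male C57Bl/6;Sv129 mice carrying multiple subcutaneous sponges were infused by osmotic minipump with test compound (n=7) or PBS (n=7). Sponges were retrieved and either used to isolate monocytes/macrophages or formalin-fixed for histology of proliferation and apoptosis.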

Data set [9] relates to apoE-knockout mice atherosclerotic plaques. The data set is classed as in vivo, mouse. The method, boiled down: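 ApoE-null mice (71% C57BL/6, 29% 129 background), both sexes, fed a high-fat diet for 8 weeks. They then received subcutaneous interscapular osmotic minipumps of test compound at 4.6 mg/kg body weight per day in sterile PBS (n=23) or PBS alone (n=27), with the diet continued 4 weeks. Brachiocephalic artery, proximal aorta, descending aorta and heart were analysed histologically. Apoptosis and calcification were scored by immunohistochemistry; calcification area was normalised to lesion area; mean±SEM.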

The nature of data set [10]: Body weight and plasma lipids after 4 weeks of infusion. As to conditions: 4.6 mg/kg per day for 4 weeks. The data set is classed as in vivo, apoE-knockout mice.
In data set [11] the test system is N-cadherin. In words: N-cadherin Western blotting in macrophages treated with active MMP-12. The data set is classed as cell-based. On the technique in general: In western blotting, separated proteins are transferred to a membrane and probed.
Data set [12] has as its system mouse smooth muscle cells. In words: FasL-induced apoptosis of smooth muscle cells. The following applies: untreated cells 78±29; unchanged. The data set is classed as cell-based.
The target of data set [13] is human MMP-12. As to conditions: read-out: Ki against human MMP-12; cited from earlier work.
Data set [14] has as its system mouse monocyte-derived macrophages. In words: In vitro proliferation of monocyte-derived macrophages. As to conditions: 100 nmol/L. The format is cell-based.
The mark [15] stands for this setting: compared with active MMP-12 alone, 100 nmol/L.

Sequence of mouse MMP-12 (P34960 110-473): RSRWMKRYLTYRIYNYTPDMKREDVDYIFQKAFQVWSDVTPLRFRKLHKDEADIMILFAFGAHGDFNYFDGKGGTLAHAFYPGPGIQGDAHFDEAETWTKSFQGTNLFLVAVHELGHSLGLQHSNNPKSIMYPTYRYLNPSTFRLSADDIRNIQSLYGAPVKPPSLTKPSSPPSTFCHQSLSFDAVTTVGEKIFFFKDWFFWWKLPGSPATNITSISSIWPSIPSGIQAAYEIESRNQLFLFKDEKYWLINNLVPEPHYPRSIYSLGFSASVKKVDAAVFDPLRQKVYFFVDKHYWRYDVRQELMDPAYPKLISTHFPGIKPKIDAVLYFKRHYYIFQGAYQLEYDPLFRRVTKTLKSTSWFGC

In the case of `CNC(=O)[C@H](Cc1ccccc1)NC(=O)[C@H](CC(C)C)[C@H](CSc1cccs1)C(=O)NO` [BB94, reference compound], the “reduction of elastinolytic activity” value in data set [1] (1 μmol/L) was 95±4%.
Take `O=C(O)CN(CCN(CC(=O)O)CC(=O)O)CC(=O)O` [EDTA, reference compound]: the “reduction of elastinolytic activity” value in data set [1] (20 mmol/L) came out at 94±5%.
Regarding `NC(=O)[C@H](CCC(=O)O)NC(=O)[C@H](CCC(=O)O)NC(=O)[C@H](Cc1cc(-c2ccc(-c3cccc(Cl)c3)cc2)no1)CP(=O)(O)c1ccc(Br)cc1` [RXP470.1], the “form observed in plasma of infused mice (mass spectroscopy fingerprint analysis)” value in data set [2] is reported as “intact form”. In data set [3] (setting [15]), this compound showed an inhibition of apoptosis of 91%. The “apoptotic rate relative to control cells” value in data set [3] (no added MMP-12) is given as “significantly reduced”. The “less potent against other MMPs than against human MMP-12” value in data set [4] was 2 to 4 orders of magnitude. For the same compound, in [1] (100 nmol/L, P<0.05), the “reduction of elastinolytic activity” value is 74%. The “elastinolytic activity, fluorescence of total plaque area” value in data set [1] (100 nmol/L, incubation buffer alone 4.1±0.5%) is listed as 1.1±0.3%. This compound also yielded an inhibition of apoptosis in data set [5] (setting [15]) of 91%. In addition, the “apoptotic rate relative to control cells” value in data set [5] (no added MMP-12) is recorded as “significantly reduced”. Also, the inhibition constant (Ki) in data set [6] stood at 4 nM. In addition, the “in vitro selectivity for MMP-12 over other MMPs” value in [7] is “greater than 100 fold”. In addition, the “proliferative rate of sponge macrophages” value in data set [8] (control 4.0±1.1%) is listed as 5.6±1.6%. Besides, the “apoptotic cells in sponges” value in [8] (mouse, in vivo) is “no apoptotic cells were detected”. Also, the “reduction of invasive capacity of monocyte/macrophages” value in [8] (vs controls, P<0.01) came to 48%. The “reduction of atherosclerotic plaque cross-sectional area” value in [9] (at 4 different vascular sites, male and female mice, Western diet) is “approximately 50%”. The “frequency of intraplaque macrophage apoptosis” value in data set [9] (baseline 15.3±3.0%) worked out at 18.1±5.8%. In data set [9] (brachiocephalic artery plaques), the “reduction in apoptotic frequency, cleaved PARP-1 immunohistochemistry” value was 57% and the “reduction in apoptotic frequency, pyknotic/fragmented nuclei” value is 43%. The “reduction of the number of ISEL-positive macrophages” value in [9] (brachiocephalic artery plaques, P<0.05) turned out to be 42%. Besides, the “increase of smooth muscle cell:macrophage ratio” value in data set [9] (brachiocephalic artery, P<0.05) is recorded as 33%. Moreover, the “smooth muscle cells as a proportion of all plaque cells” value in data set [9] (brachiocephalic artery, control 31±3%, P<0.05) turned out to be 41±3%. In addition, in data set [9] (brachiocephalic artery, control 42±1%, P<0.01), the “percentage of macrophages of plaque cells” value is 36±2%. Further, the “area of calcification normalized to lesion area” value in data set [9] (control 5.9±2.2%) came out at 0.8±0.6%. Besides, the “percentage of proliferating macrophages in brachiocephalic plaques, Ki67” value in data set [9] (control 14.8±3.1%) is on record as 13.6±2.2%. Further, the “necrotic core size, percentage of total plaque area” value in data set [9] (control 24±2%) worked out at 13±3%. In data set [9] (control 37%, P<0.05), the “number of lesions showing elastin fragmentation” value is reported as 8%. For the same compound, in data set [9] (did not reach statistical significance), the “increase in collagen content of lesions” value worked out at 26%. This compound also returned a minimum cap thickness in data set [9] (no inhibitor 8.7±1.0, baseline 10.2±1.5) of 16.4±2.2 μm. Moreover, the “lesion size, brachiocephalic artery” value in [9] (treated mice, at commencement of drug administration 147±32) is 153±31 ×10^3 μm^2. Further, the “total elastin content of plaques” value in data set [9] (vs control) was “no difference”. Also, in [9] (vs control mice), the “endothelial coverage over plaques” value was “no differences”; the “expression of vascular cell adhesion molecule-1 and MCP-1 and -2” value is listed as “no difference”. Besides, in data set [9] (vs controls), the “reduction in the number of mice with any detectable atherosclerotic lesion, thoracic aorta” value is listed as 70% and the “reduction in the number of plaques containing buried fibrous layers” value came out at 65%. Besides, in [9] (vs controls after 12 weeks of high-fat feeding, P<0.05), the “reduction of plaque cross-sectional area, brachiocephalic artery” value was determined as 44%. For the same compound, the “decrease in the area of calcification normalized to lesion area” value in data set [9] (vs controls, P<0.01) is 86%. Further, in data set [9] (vs controls, P<0.05), the “reduction in lesion necrotic core size” value turned out to be 46%; the “reduction in plaque area, aortic sinus” value is on record as 37%; the “reduction in plaque area, proximal aorta” value is listed as 61%; the “reduction in plaque size, thoracic aorta” value is given as 88%. Besides, the “reduction in the incidence of calcification in lesions” value in data set [9] (vs controls, P<0.05) came to 72%. The tolerability entry in data set [10] is listed as “well tolerated”. In data set [10] (control 35.7±1.2 g), this compound displayed a body weight of 36.2 ± 0.9 g. Also, the “effect on reduction of full-length N-cadherin expression by active MMP-12” value in data set [11] (coincubation with active MMP-12) was “reversed”. For the same compound, in data set [11] (in the presence of active MMP-12), the “formation of the cleaved fragment of N-cadherin” value is reported as “negated”. Besides, the “rate of FasL-induced apoptosis” value in data set [12] is 70±29 ×10^4 ALU. In addition, the Ki in data set [13] is 0.2 nM. In data set [14] (absence of added active MMP-12, control 36±5%), this compound yielded a macrophage proliferation of 46±13%. The macrophage proliferation in data set [14] (presence of added active MMP-12, MMP-12 alone 46±2%) is given as 39±12%.
